Results published in ChEMBL document CHEMBL1128522, “Phosphinic acid analogues of GABA. 2. Selective, orally active GABAB antagonists” (J Med Chem, 1995).

Columns and labels:
[1] = target: Gamma-aminobutyric acid type B receptor subunit 1 (Rattus norvegicus, UniProt Q9Z0U4); experiment: Inhibition of binding of [3H]CGP-27492 to gamma-aminobutyric acid type B receptor of rat cortex.
[2] = species on record: Rattus norvegicus; experiment: The compound was tested for enhancement of electrically induced release of [3H]GABA from rat cortical slices.; format: functional
Procedure, shortened: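 Rat cerebral cortex slices were electrically stimulated at 2 Hz, and the increase in GABA release was measured in quadruplicate. EC150, the concentration giving a 50% increase in GABA release, came from computer-aided curve fitting. Where no EC150 was given, the value is the percent increase at 10^-4 M or 10^-5 M.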

[3] = species on record: Rattus norvegicus; experiment: Enhanced electrically induced release of [3H]GABA from rat cortical slices; agonist; format: functional; conditions: filed as agonist
Procedure, shortened: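 Electrically stimulated rat cerebral cortex slices at 2 Hz; [3H]GABA release measured. EC150 is the concentration giving a 50% increase in GABA release, obtained by computer-aided curve fitting. Run in quadruplicate; no standard deviations computed because curve slopes varied. Some entries are instead percent increase at a single concentration of 10^-4 or 10^-5 M.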

[4] = Inhibition of [3H]5-HT binding to 5-hydroxytryptamine 1 receptor of central nervous system; conditions: concentration not given here
[5] = target: Glutamate receptor ionotropic AMPA (Homo sapiens) (UniProt P48058+P42263+P42262+P42261); experiment: Inhibition of [3H]-AMPA binding to Quisqualate receptor of central nervous system; format: protein-complex assay; conditions: concentration not given here
[6] = Inhibition of [3H]DCKA binding to N-methyl-D-aspartate glutamate receptor 1 of central nervous system; conditions: concentration not given here
[7] = target: Histamine H2 receptor (Homo sapiens) (UniProt P25021); experiment: Inhibition of [3H]tiotidine binding to histamine 2 receptor of central nervous system; conditions: concentration not given here
Histamine H2 receptor (Homo sapiens), sequence (P25021 whole entry): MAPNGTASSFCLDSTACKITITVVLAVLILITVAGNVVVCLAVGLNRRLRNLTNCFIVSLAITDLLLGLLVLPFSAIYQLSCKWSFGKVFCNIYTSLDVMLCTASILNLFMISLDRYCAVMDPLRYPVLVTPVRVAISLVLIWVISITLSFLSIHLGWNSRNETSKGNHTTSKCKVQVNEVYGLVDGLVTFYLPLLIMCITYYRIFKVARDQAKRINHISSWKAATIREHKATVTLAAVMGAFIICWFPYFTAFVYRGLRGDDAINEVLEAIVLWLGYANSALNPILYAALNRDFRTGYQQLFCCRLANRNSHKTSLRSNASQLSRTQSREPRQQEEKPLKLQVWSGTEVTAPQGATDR

[8] = target: Glutamate receptor ionotropic kainate (Homo sapiens) (UniProt P39086+Q16478+Q16099+Q13002+Q13003); experiment: Inhibition of [3H]kainate binding to Ionotropic glutamate receptor kainate of central nervous system; format: protein-complex assay; conditions: concentration not given here
[9] = target: Histamine H1 receptor (Homo sapiens) (UniProt P35367); experiment: Inhibition of [3H]doxepine binding to histamine-1 receptor of central nervous system.; conditions: concentration not given here
Histamine H1 receptor (Homo sapiens), sequence (P35367 whole entry): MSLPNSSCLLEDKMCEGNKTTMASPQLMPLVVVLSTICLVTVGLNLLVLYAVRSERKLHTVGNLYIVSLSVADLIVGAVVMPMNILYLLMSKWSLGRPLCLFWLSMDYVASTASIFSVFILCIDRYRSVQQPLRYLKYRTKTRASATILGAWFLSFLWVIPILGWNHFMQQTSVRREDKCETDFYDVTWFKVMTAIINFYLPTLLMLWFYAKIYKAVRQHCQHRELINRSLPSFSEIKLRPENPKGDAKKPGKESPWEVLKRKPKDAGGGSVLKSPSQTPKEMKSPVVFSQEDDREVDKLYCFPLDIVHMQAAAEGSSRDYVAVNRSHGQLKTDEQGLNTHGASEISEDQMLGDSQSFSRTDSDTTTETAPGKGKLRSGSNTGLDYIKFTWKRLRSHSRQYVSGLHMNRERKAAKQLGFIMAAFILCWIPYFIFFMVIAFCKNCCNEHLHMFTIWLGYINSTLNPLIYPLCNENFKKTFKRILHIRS

Gamma-aminobutyric acid type B receptor subunit 1, sequence (Q9Z0U4 whole entry): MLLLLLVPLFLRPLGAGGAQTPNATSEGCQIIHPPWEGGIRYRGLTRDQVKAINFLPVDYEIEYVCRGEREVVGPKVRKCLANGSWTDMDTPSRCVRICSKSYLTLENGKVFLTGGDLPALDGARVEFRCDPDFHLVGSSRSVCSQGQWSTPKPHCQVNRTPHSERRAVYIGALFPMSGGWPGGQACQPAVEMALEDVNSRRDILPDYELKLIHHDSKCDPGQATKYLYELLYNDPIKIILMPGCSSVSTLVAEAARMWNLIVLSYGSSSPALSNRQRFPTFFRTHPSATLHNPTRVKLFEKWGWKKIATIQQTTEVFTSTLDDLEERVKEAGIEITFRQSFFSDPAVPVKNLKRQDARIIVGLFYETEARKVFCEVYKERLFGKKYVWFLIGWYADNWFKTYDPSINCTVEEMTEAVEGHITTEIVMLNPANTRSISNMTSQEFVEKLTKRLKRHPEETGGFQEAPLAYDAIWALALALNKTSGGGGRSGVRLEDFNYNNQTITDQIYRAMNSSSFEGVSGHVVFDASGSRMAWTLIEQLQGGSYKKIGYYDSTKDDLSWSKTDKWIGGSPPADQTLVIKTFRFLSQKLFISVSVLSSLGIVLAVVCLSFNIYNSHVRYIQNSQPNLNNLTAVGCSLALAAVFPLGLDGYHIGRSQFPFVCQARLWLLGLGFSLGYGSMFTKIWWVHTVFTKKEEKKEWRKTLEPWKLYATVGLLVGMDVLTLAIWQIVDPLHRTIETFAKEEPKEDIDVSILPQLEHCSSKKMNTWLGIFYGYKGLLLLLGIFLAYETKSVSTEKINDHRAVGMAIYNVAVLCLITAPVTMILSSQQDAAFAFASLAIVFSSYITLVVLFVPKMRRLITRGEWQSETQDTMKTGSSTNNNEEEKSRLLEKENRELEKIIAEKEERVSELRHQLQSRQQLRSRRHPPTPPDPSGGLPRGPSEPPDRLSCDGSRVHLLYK

Structure (SMILES)	IC50 [1] [µM]	EC150 [2] [µM]	also measured
CC(C)OC(OC(C)C)P(=O)(O)CCCN	18	47	–
NC[C@H](O)CP(=O)(O)CC1CCCCC1	5	2	–
NCCCP(=O)(O)CC1CCCCC1	4	3	–
NCCCP(=O)(O)CCC1CCCCO1 (stereo not drawn)	2	30	–
CCOC(OCC)P(=O)(O)CCCN	27	30	–
CC(C)(C)P(=O)(O)CCCN	73	–	–
NCC(O)CP(=O)(O)Cc1ccccc1 (stereo not drawn)	8	4	–
CC(C)CP(=O)(O)CCCN	14	98	–
NCCCP(=O)(O)CCCN	29	–	–
CCOC(OCC)P(=O)(O)CC(CN)c1ccc(Cl)cc1 (stereo not drawn)	21	11	–
NC[C@@H](O)CP(=O)(O)Cc1ccccc1	32	11	–
CP(=O)(O)CCCN	–	–	EC150 [3]: Agonist
NCC(O)CP(=O)(O)CC1CCCCC1 (stereo not drawn)	5	8	–
CCCP(=O)(O)CCCN	16	30	–
CCCCP(=O)(O)CC(C)(O)CN (stereo not drawn)	45	–	–
NCCCP(=O)(O)CCC1CCCCC1	2	13	–
NCCCP(=O)(O)c1ccccc1	126	–	–
NCCC[PH](=O)O	0.005	–	EC150 [3]: Agonist
CC(=O)CCP(=O)(O)CCCN	1	4	–
NC[C@@H](O)CP(=O)(O)CC1CCCCC1	6	4	–
NCCCP(=O)(O)CC1CCCCO1 (stereo not drawn)	32	12	–
CCCCCCP(=O)(O)CCCN	20	14	–
NCCCP(=O)(O)Cc1ccccn1	6	30	–
CCCCP(=O)(O)CC(O)(CN)c1ccc(Cl)cc1 (stereo not drawn)	7	45	–
CP(=O)(O)CC(CN)c1ccc(Cl)cc1 (stereo not drawn)	9	28	–

Structure (SMILES)	IC50 [1] [µM]	EC150 [2] [µM]	also measured
CCCCP(=O)(O)CC(=O)CN	–	6	–
CCOC(OCC)P(=O)(O)C[C@@H](O)CN	12	11	–
CCCC(O)P(=O)(O)CCCN (stereo not drawn)	18	44	–
NCCCP(=O)(O)C(O)c1ccccc1 (stereo not drawn)	8	10	–
NC[C@H](O)CP(=O)(O)Cc1ccccc1	5	5	–
CCP(=O)(O)CCCN	2	118	–
CCCCOC(OCCCC)P(=O)(O)CCCN	20	300	–
NCCCP(=O)(O)C1CCCO1 (stereo not drawn)	34	89	–
CP(=O)(O)CC(O)(CN)c1ccc(Cl)cc1 (stereo not drawn)	6	30	–
NCCCP(=O)(O)CCc1ccccc1	10	60	–
CCCCP(=O)(O)C(C)CCN (stereo not drawn)	341	8	–
CCCCP(=O)(O)CC(O)CN (stereo not drawn)	29	8	–
NCC(=O)CP(=O)(O)CC1CC1	14	3	–
NCCCP(=O)(O)CC1CC1	37	53	–
NCCCP(=O)(O)Cc1ccc(F)cc1	52	10	–
NCC(=O)CP(=O)(O)CC1CCCCC1	50	5	–
NCCCP(=O)(O)Cc1ccccc1	10	5	–
CCCCP(=O)(O)CCCN [SGS-742]	–	38	inhibition [4]: 2%; inhibition [5]: 7%; inhibition [6]: 16%; inhibition [7]: 6%; inhibition [8]: 8%; inhibition [9]: 7%
NCCCP(=O)(O)CN	50	2	–
CCCOC(OCCC)P(=O)(O)CCCN	28	60	–
CCCCP(=O)(O)C(O)CCN (stereo not drawn)	37	–	–
CCCC(F)(F)P(=O)(O)CCCN	22	115	–
NCCCP(=O)(O)C1CCCCO1 (stereo not drawn)	39	144	–
CCOC(OCC)P(=O)(O)CC(O)CN (stereo not drawn)	16	9	–
NCCCP(=O)(O)CC(O)CNC(=O)c1ccccc1C(N)=O (stereo not drawn)	2	9	–
